Measurements: article PMC3677213 (Antiviral research, 2013)
Like-named read-outs stand apart in the source and are kept apart here.

Experiments:
WT HIV-1 NL4-3 = type: cell-based; conditions: MT-4 cells
[1] = test system: HIV-1 NL4-3 integrase Y143C; type: cell-based; conditions: MT-4 cells; IN substitution Y143C
[2] = test system: HIV-1 NL4-3 integrase N155H; type: cell-based; conditions: MT-4 cells; IN substitution N155H
[3] = test system: HIV-1 NL4-3 integrase E92Q/N155H; type: cell-based; conditions: MT-4 cells; IN substitutions E92Q/N155H
[4] = test system: HIV-1 NL4-3 integrase T66I; type: cell-based; conditions: MT-4 cells; IN substitution T66I
[5] = test system: HIV-1 (Group M) isolate 92RW016, subtype A; experiment: Antiviral assay in fresh human PBMCs; type: cell-based
[6] = test system: HIV-1 (Group M) isolate 91US004, subtype B; experiment: Antiviral assay in fresh human PBMCs; type: cell-based
[7] = test system: HIV-1 (Group M) isolate 98IN022, subtype C; experiment: Antiviral assay in fresh human PBMCs; type: cell-based
[8] = test system: HIV-1 (Group M) isolate 93UG067, subtype D; experiment: Antiviral assay in fresh human PBMCs; type: cell-based
[9] = test system: HIV-1 (Group M) isolate CMU08, subtype E; experiment: Antiviral assay in fresh human PBMCs; type: cell-based
[10] = test system: HIV-1 (Group M) isolate 93BR029, subtype F; experiment: Antiviral assay in fresh human PBMCs; type: cell-based
[11] = test system: HIV-1 (Group M) isolate G3, subtype G; experiment: Antiviral assay in fresh human PBMCs; type: cell-based
[12] = test system: HIV-1 (Group M) isolate CDC310342, CRF02-AG; experiment: Antiviral assay in fresh human PBMCs; type: cell-based
HIV-2 isolate CDC310319 = experiment: Antiviral assay in fresh human PBMCs; type: cell-based
Summary of the method: (§1)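 Freshly isolated human PBMCs are infected with virus and cultured with test compound. Replication is measured as reverse transcriptase activity in culture supernatants, using a microtiter plate-based RT reaction. EC50 is the concentration giving 50% inhibition, as the mean of three determinations. CC50 is measured in parallel with the tetrazolium dye MTS, and therapeutic index = CC50/EC50.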

SIV isolate MAC251 = experiment: Antiviral assay in fresh human PBMCs; type: cell-based; conditions: PBMC
Summary of the method: as §1

[13] = test system: HIV-1, HIV-2 and SIV isolates; experiment: Antiviral assay in PBMCs, all isolates together; type: cell-based; conditions: PBMC, read-out: mean EC50 (± SD), all isolates
[14] = Cytotoxicity in human PBMC cultures; type: cell-based; conditions: peripheral blood mononuclear cells (PBMCs)
Summary of the method: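 Freshly isolated human PBMCs are cultured with test compound. Viability is read out with the tetrazolium-based dye MTS, and CC50 is derived from that read-out.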

[15] = test system: HIV-1 NL4-3 integrase Q148R; type: cell-based; conditions: MT-4 cells; IN substitution Q148R
[16] = In vitro human liver microsome stability; type: in vitro ADME
CYP3A4 = CYP3A4 (Homo sapiens, UniProt P08684); experiment: Cytochrome P-450 isozyme inhibition assay in human liver microsomes; type: in vitro ADME
CYP3A4, sequence (P08684 whole entry): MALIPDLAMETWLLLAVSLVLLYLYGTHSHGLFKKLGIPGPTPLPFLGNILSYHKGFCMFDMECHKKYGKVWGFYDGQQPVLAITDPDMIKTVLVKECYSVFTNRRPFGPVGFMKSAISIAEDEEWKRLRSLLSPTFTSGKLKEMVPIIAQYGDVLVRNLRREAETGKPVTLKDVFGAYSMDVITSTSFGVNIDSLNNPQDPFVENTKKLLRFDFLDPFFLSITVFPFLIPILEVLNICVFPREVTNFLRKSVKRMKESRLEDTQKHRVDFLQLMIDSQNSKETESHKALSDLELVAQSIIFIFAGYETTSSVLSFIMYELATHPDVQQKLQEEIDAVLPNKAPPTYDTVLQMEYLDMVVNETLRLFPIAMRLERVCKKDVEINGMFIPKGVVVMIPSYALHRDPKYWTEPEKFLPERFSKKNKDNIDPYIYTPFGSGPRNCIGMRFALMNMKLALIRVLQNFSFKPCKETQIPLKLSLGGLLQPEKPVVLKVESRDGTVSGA

CYP2D6 = CYP2D6 (Homo sapiens, UniProt P10635); experiment: as above; type: in vitro ADME
CYP2D6, sequence (P10635 whole entry): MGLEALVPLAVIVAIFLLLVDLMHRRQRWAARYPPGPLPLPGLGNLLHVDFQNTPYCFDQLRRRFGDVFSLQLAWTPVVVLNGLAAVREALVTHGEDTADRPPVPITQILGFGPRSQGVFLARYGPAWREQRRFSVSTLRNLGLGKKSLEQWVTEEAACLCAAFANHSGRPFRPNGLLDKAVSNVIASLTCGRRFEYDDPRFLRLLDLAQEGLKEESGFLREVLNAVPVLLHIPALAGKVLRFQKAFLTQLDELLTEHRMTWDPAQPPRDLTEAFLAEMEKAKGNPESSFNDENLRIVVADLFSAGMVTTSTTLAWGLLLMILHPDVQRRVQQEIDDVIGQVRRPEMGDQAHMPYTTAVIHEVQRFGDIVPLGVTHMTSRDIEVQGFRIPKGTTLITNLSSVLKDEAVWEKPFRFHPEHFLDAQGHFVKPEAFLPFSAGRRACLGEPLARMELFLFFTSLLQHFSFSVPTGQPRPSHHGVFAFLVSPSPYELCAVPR

CYP2C8 = CYP2C8 (Homo sapiens, UniProt P10632); experiment: as above; type: in vitro ADME
CYP2C8, sequence (P10632 whole entry): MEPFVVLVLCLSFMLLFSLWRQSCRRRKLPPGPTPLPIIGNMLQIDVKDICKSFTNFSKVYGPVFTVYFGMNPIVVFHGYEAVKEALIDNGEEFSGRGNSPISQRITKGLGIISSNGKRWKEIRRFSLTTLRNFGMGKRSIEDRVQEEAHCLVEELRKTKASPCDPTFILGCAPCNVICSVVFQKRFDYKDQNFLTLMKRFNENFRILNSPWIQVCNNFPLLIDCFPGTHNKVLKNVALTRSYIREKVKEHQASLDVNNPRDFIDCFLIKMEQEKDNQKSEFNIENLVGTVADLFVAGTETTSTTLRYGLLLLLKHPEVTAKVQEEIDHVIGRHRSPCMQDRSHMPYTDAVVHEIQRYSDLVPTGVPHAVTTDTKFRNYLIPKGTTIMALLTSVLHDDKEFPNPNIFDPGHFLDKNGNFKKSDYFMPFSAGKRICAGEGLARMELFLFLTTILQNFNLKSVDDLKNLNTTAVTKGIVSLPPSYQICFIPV

CYP2C9 = CYP2C9 (Homo sapiens, UniProt P11712); experiment: as above; type: in vitro ADME
CYP2C9, sequence (P11712 whole entry): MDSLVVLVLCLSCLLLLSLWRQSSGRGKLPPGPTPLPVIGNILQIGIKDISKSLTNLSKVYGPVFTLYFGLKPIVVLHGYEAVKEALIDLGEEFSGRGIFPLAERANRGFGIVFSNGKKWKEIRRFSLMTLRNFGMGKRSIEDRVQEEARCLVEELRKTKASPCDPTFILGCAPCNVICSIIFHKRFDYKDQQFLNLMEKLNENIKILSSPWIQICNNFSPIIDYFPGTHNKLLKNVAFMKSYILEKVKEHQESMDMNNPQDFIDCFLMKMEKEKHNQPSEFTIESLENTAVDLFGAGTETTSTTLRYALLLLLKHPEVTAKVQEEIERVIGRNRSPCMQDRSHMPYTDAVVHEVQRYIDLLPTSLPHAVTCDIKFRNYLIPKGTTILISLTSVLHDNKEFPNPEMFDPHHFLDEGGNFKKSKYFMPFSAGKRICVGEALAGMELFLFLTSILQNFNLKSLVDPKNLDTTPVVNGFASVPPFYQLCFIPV

CYP2C19 = CYP2C19 (Homo sapiens, UniProt P33261); experiment: as above; type: in vitro ADME
CYP2C19, sequence (P33261 whole entry): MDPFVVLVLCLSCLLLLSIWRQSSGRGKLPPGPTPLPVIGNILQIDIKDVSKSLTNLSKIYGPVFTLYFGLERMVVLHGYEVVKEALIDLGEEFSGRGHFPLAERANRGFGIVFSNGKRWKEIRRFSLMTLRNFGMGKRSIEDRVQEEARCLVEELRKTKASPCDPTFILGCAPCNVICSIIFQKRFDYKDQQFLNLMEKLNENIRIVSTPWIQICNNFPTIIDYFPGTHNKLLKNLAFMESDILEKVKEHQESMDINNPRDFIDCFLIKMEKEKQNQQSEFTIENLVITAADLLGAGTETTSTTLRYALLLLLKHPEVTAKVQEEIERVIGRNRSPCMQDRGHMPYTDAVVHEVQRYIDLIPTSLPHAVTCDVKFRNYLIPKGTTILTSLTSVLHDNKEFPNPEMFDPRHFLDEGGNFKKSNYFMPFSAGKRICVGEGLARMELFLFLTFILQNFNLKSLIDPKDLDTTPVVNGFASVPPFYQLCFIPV

[17] = test system: CYP isozymes (3A4, 2D6, 2C8, 2C9, 2C19); experiment: Activation of CYP isozymes; type: in vitro ADME; conditions: human liver microsomes; CYP 3A4, 2D6, 2C8, 2C9, 2C19
[18] = test system: UGT in pooled human liver microsomes (UGT 1A1, 1A4, 1A6, 1A9 and 2B7); experiment: UGT substrate activity in pooled human liver microsomes; type: in vitro ADME
UGT1A1 = UGT1A1 (Homo sapiens, UniProt P22309); experiment: UGT substrate activity with cDNA-expressed isozyme; type: in vitro ADME; conditions: UGT1A1 (BD Biosciences); HPLC
UGT1A1, sequence (P22309 26-533): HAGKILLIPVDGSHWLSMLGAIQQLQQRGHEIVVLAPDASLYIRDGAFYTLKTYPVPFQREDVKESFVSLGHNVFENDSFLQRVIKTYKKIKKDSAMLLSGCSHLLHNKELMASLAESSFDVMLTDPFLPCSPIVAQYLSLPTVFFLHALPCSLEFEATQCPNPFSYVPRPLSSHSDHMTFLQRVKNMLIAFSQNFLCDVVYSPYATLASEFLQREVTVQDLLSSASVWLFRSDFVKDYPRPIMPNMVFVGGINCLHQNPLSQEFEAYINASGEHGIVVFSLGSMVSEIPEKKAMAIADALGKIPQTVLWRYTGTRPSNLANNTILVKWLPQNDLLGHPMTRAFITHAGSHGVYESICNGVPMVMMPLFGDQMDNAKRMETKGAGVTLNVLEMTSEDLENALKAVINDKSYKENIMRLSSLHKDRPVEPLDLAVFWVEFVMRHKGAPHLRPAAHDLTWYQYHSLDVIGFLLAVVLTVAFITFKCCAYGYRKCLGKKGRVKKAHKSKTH

UGT1A3 = UGT1A3 (Homo sapiens, UniProt P35503); experiment: UGT substrate activity with cDNA-expressed isozyme; type: in vitro ADME; conditions: UGT1A3 (BD Biosciences); HPLC
UGT1A3, sequence (P35503 29-534): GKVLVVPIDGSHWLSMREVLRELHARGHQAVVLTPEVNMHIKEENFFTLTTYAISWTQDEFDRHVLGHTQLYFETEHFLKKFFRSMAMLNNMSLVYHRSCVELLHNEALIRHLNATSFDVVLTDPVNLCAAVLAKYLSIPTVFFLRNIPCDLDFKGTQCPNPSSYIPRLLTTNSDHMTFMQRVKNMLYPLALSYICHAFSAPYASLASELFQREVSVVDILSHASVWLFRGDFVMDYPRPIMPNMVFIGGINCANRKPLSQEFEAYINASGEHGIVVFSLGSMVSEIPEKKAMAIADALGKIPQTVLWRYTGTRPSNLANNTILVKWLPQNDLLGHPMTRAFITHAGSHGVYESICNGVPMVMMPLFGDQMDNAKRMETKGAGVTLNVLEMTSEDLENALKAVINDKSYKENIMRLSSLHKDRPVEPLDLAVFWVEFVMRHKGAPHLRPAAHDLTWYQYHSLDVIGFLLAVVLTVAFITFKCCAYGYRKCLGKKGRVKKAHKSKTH

UGT1A4 = UGT1A4 (Homo sapiens, UniProt P22310); experiment: UGT inhibition study with trifluoperazine as substrate; type: in vitro ADME; conditions: human liver microsomes
UGT1A4, sequence (P22310 29-534): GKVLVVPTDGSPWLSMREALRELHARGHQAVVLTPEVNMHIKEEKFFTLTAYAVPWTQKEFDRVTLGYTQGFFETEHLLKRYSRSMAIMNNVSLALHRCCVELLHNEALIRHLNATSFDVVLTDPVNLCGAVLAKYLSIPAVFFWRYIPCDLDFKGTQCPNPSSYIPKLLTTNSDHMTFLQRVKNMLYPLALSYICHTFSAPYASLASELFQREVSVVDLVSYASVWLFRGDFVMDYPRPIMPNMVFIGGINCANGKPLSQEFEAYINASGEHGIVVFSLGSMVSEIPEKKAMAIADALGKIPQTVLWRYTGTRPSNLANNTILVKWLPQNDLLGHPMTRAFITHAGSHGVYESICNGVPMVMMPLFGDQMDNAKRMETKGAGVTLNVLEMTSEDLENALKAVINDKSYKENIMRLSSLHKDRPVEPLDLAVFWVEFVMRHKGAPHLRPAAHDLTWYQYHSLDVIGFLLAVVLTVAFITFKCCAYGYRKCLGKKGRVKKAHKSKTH
Summary of the method: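 Pooled human liver microsomes (0.2 mg/mL protein) were held with alamethicin (0.024 mg/mg protein) in 100 mM potassium phosphate, pH 7.4, with 5 mM MgCl2 at 0 °C for 15 min. Test compound in DMSO (0 to 300 μM) and trifluoperazine substrate were added, with organic solvent <1.6%. Mixtures were preincubated 3 min at 37 °C, then started with UDPGA (final 4 mM) and run 15 min. Acetonitrile stop, centrifugation, HPLC-UV of supernatant.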

UGT isozymes = experiment: Activation of UGT isozymes in human liver microsomes; type: in vitro ADME; conditions: kinetic studies in human liver microsomes
[19] = Human immunodeficiency virus 1, PBMC, in Homo sapiens, read-out: EC50 (± SD)

Q: Which “EC50 fold change compared to wild-type virus” value (“EC50 fold change” for short) (WT HIV-1 NL4-3) does the source give for `Cc1cn([C@H]2C[C@H](N=[N+]=[N-])[C@@H](CO)O2)c(=O)[nH]c1=O` [AZT] here?
A: 1.0

Q: What about the “EC50 fold change” value [1] of the same compound?
A: 1.18

Q: What about the “EC50 fold change” value [2] of the same compound?
A: 3.29

Q: And the “EC50 fold change” value [3]?
A: 3.45

Q: What about the “EC50 fold change” value [4] of the same compound?
A: 1.0

Q: For `O=C(C=C(O)c1cc(Cc2c(F)cccc2F)cn(Cc2ccccc2F)c1=O)C(=O)NN1CCCC1=O` [Compound 1, 4-(5-(2,6-difluorobenzyl)-1-(2-fluorobenzyl)-2-oxo-1,2-dihydropyridin-3-yl)-4-hydroxy-2-oxo-N-(2-oxopyrrolidin-1-yl)but-3-enamide], which EC50 [5, 19] is on record?
A: 20.8 nM

Q: What about the “Therapeutic Index (CC50/EC50)” value ([5]; PBMC, isolate 92RW016, subtype A) of the same compound?
A: 4,625

Q: And the EC50 [6, 19]?
A: 6.89 nM

Q: What about the “Therapeutic Index (CC50/EC50)” value ([6]; PBMC, isolate 91US004, subtype B) of the same compound?
A: 13,962

Q: What about the EC50 [7, 19] of the same compound?
A: 29.8 nM

Q: And the “Therapeutic Index (CC50/EC50)” value ([7]; PBMC, isolate 98IN022, subtype C)?
A: 3,228

Q: And the EC50 [8, 19]?
A: 48.5 nM

Q: What about the “Therapeutic Index (CC50/EC50)” value ([8]; PBMC, isolate 93UG067, subtype D) of the same compound?
A: 1,984

Q: What about the EC50 [9, 19] of the same compound?
A: 52.4 nM

Q: And the “Therapeutic Index (CC50/EC50)” value ([9]; PBMC, isolate CMU08, subtype E)?
A: 1,836

Q: And the EC50 [10, 19]?
A: 18.3 nM

Q: What about the “Therapeutic Index (CC50/EC50)” value ([10]; PBMC, isolate 93BR029, subtype F) of the same compound?
A: 5,257

Q: What about the EC50 [11, 19] of the same compound?
A: 34.9 nM

Q: What about the “Therapeutic Index (CC50/EC50)” value ([11]; PBMC, isolate G3, subtype G) of the same compound?
A: 2,756

Q: What about the EC50 [12, 19] of the same compound?
A: 33.4 nM

Q: What about the “Therapeutic Index (CC50/EC50)” value ([12]; PBMC, isolate CDC310342, CRF02-AG) of the same compound?
A: 2,880

Q: And the EC50 (HIV-2 isolate CDC310319; Human immunodeficiency virus 2, PBMC, in Homo sapiens, read-out: EC50 (± SD))?
A: 86 nM

Q: What about the “Therapeutic Index (CC50/EC50)” value (HIV-2 isolate CDC310319; PBMC, HIV-2 isolate CDC310319) of the same compound?
A: 1,119

Q: And the “Therapeutic Index (CC50/EC50)” value (SIV isolate MAC251; SIV isolate MAC251)?
A: 5,037

Q: What about the EC50 (SIV isolate MAC251; Simian immunodeficiency virus, in Homo sapiens, read-out: EC50 (± SD)) of the same compound?
A: 19.1 nM

Q: And the EC50 [13]?
A: 35 nM

Q: What about the CC50 [14] of the same compound?
A: 96200 nM

Q: And the “EC50 fold change” value (WT HIV-1 NL4-3)?
A: 1.0

Q: And the “EC50 fold change” value [1]?
A: 1.87

Q: And the “EC50 fold change” value [2]?
A: 8.20

Q: And the “EC50 fold change” value [15]?
A: 18.8

Q: And the “EC50 fold change” value [3]?
A: 6.13

Q: And the “EC50 fold change” value [4]?
A: 5.20

Q: What about the “stability in pooled human liver microsomes” value ([16]; 50 μM, 0.5 mg/mL protein, NADPH, 37 °C) of the same compound?
A: relatively stable

Q: And the IC50 (CYP3A4)?
A: > 200000 nM

Q: And the IC50 (CYP2D6)?
A: > 200000 nM

Q: What about the IC50 (CYP2C8) of the same compound?
A: > 200000 nM

Q: And the IC50 (CYP2C9)?
A: > 200000 nM

Q: And the inhibition at 30 min, 200 μM (CYP2C9; human, liver microsomes, pH 7.4, probe tolbutamide 500 μM)?
A: 15.5%

Q: What about the IC50 (CYP2C19) of the same compound?
A: > 200000 nM

Q: What about the “activation of CYP isozymes” value [17] of the same compound?
A: not an activator

Q: What about the “Glucuronide (formed)” value [18] of the same compound?
A: None^a

Q: What about the “Glucuronide (formed)” value (UGT1A1) of the same compound?
A: None^a

Q: And the “Glucuronide (formed)” value (UGT1A3)?
A: None^a

Q: What about the “inhibition of UGT1A4” value (UGT1A4) of the same compound?
A: not an inhibitor

Q: What about the “activation of UGT isozymes” value (UGT isozymes) of the same compound?
A: no indication of the activation

Q: Which “EC50 fold change” value (WT HIV-1 NL4-3) does the source give for `COc1cc2c(cc1Cc1cccc(Cl)c1F)c(=O)c(C(=O)O)cn2[C@H](CO)C(C)C` [Elvitegravir, elvitegravir] here?
A: 1.0

Q: What about the “EC50 fold change” value [1] of the same compound?
A: 46.7

Q: What about the “EC50 fold change” value [2] of the same compound?
A: 200

Q: And the “EC50 fold change” value [15]?
A: 96.1

Q: And the “EC50 fold change” value [3]?
A: 134

Q: And the “EC50 fold change” value [4]?
A: 5.5

Q: For `C[C@]12CC[C@@H]3c4ccc(O)cc4CC[C@H]3[C@@H]1CC[C@@H]2O` [Estradiol, reference compound], which “Glucuronide (formed)” value [18] is on record?
A: Glucuronides (two)

Q: What about the “Glucuronide (formed)” value (UGT1A1) of the same compound?
A: Glucuronide

Q: With `Cc1cc(=O)oc2cc(O)ccc12` [Methylumbelliferone, 4-methylumbelliferone] as the compound, how does the “Glucuronide (formed)” value [18] read?
A: Glucuronide

Q: With `CN1CCN(CCCN2c3ccccc3Sc3ccc(C(F)(F)F)cc32)CC1` [Trifluoperazine] as the compound, how does the “Glucuronide (formed)” value ([18]; pHLM (Xenotech), HPLC) read?
A: N-Glucuronide

Q: With `Cc1ncc2n1-c1ccc(Cl)cc1C(c1ccccc1F)=NC2` [midazolam] as the compound, how does the remaining at 1 h ([16]; human, microsomes, pH 7.4) read?
A: 61.5%

Q: What about the Km ([16]; human, pH 7.4) of the same compound?
A: 2.52 µM
